According to ChEMBL document CHEMBL2093137, “WHO-TDR NTD Screening”:
Converted amounts (≈) assume the structure as drawn.

Tests used:
Brugia malayi = test: WHO-TDR: Lymphatic Filariasis; type: functional; design: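 tested at 10 µM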
Procedure, shortened: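 Percent inhibition and IC50 describe activity against Brugia malayi microfilariae in a whole-organism screen. The screen used previously published standard procedures with reference drugs as positive controls. Compounds came from a diverse Life Chemicals library of 10,000, filtered for drug-likeness and reactive groups.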

Onchocerca ochengi = test: WHO-TDR: Onchocerciasis; type: functional; design: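 at 12.5 µM on microfilariae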
Procedure, shortened: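 Onchocerca ochengi or Onchocerca lienalis, animal pathogens used as surrogates for the human parasite, were screened as whole microfilariae against a 10,000-compound diverse library from Life Chemicals. The reported measures of activity are percent inhibition and IC50.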

Plasmodium falciparum K1 = test: WHO-TDR: Malaria; type: functional, organism-based, Homo sapiens; details: Erythrocyte
Procedure, shortened: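 Values are IC50 figures for antiplasmodial potency. They come from a whole-organism screen of 10,000 diverse Life Chemicals compounds against Plasmodium falciparum K1 growing inside human red blood cells, run by previously published standard procedures.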

Leishmania infantum = test: WHO-TDR: Leishmaniasis; type: functional, organism-based, Mus musculus; details: Macrophage
Procedure, shortened: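 Values are IC50 figures for antiparasitic potency. They come from a whole-organism screen of a 10,000-compound diverse Life Chemicals library against Leishmania infantum MHOM/MA(BE)/67 amastigotes inside murine peritoneal macrophage host cells.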

Schistosoma mansoni = test: WHO-TDR: Schistosomiasis; type: functional; design: concentration or dose not given beside the values
Procedure, shortened: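 Larval and/or adult Schistosoma mansoni (Puerto Rican strain) were tested whole against 10,000 diverse compounds from Life Chemicals. The procedure was a previously published standard one, using a reference drug as positive control. Results are expressed as percent inhibition and IC50.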

[1] = WHO-TDR: Cytotoxicity; type: toxicity, cell-based; details: human, MRC5 cells
[2] = system: Trypanosoma brucei brucei; test: WHO-TDR: Human African Trypanosomiasis (HAT); type: functional, organism-based; details: Squib-427
Procedure, shortened: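 Values are IC50 figures for antiparasitic potency. They come from a whole-organism screen of 10,000 diverse Life Chemicals compounds against bloodstream-form Trypanosoma brucei (Squib 427 strain).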

Trypanosoma cruzi = test: WHO-TDR: Chagas disease; type: functional, organism-based, Homo sapiens; details: MRC5
Procedure, shortened: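 Whole-organism screen of a 10,000-compound diverse library from Life Chemicals, filtered for drug-likeness and reactive groups, against intracellular amastigotes of Trypanosoma cruzi Tulahuen CL2 beta-galactosidase strain grown in MRC-5SV2 human lung fibroblast host cells. The assay followed previously published standard procedures, with a reference drug as positive control. Antiparasitic potency is reported as IC50.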

Compound | IC50 (Plasmodium falciparum K1) [µg/mL] | IC50 (Leishmania infantum) [µg/mL] | IC50 [2] [µg/mL] | % Inhibition (Brugia malayi) [%] | % Inhibition (Onchocerca ochengi) [%] | % Inhibition (Schistosoma mansoni) [%] | IC50 [1] [µg/mL] | IC50 (Trypanosoma cruzi) [µg/mL]
COc1ccc(OC)c(S(=O)(=O)NCCNc2ccc(Nc3cc(C)ccn3)nn2)c1 | 5.13 (≈ 11.5 µM) | > 13.3 | 4.66 (≈ 10.5 µM) | 50 | 100 | 0 | > 13.3 | > 13.3
Cc1ccnc(Nc2ccc(NCCNS(=O)(=O)c3cccc(Cl)c3)nn2)c1 | > 12.6 | > 12.6 | 4.02 (≈ 9.6 µM) | 0 | 100 | 0 | > 12.6 | > 12.6
Cc1ccnc(Nc2ccc(N3CCN(C(=O)c4ccc(F)cc4)CC3)nn2)c1 | > 11.8 | 0.381 (≈ 0.971 µM) | > 11.8 | 0 | 0 | 0 | > 11.8 | > 11.8
COc1cccc(NC(=O)N2CCN(c3ccc(Nc4cc(C)ccn4)nn3)CC2)c1 | 9.16 (≈ 21.8 µM) | > 12.6 | 5.21 (≈ 12.4 µM) | 0 | 100 | 0 | > 12.6 | > 12.6
CCc1ccc(NC(=O)N2CCN(c3ccc(Nc4cc(C)ccn4)nn3)CC2)cc1 | 8.24 (≈ 19.7 µM) | > 12.5 | > 12.5 | 50 | 100 | 0 | > 12.5 | > 12.5
CCc1ccc(C(=O)NCCNc2ccc(Nc3cccc(C)n3)nn2)cc1 | 3.3 (≈ 8.76 µM) | > 11.3 | > 11.3 | 0 | 100 | 0 | 6.22 (≈ 16.5 µM) | > 11.3
COc1cccc(NC(=O)NCCNc2ccc(Nc3cccc(C)n3)nn2)c1 | 4.98 (≈ 12.6 µM) | > 11.8 | 4.13 (≈ 10.5 µM) | 0 | 100 | 0 | > 11.8 | > 11.8
Cc1cccc(Nc2ccc(NCCNS(=O)(=O)c3ccc(F)cc3)nn2)n1 | 0.582 (≈ 1.45 µM) | > 12.1 | 4.06 (≈ 10.1 µM) | 50 | 100 | 0 | > 12.1 | > 12.1
COc1ccc(C)cc1S(=O)(=O)NCCNc1ccc(Nc2cccc(C)n2)nn1 | 3.4 (≈ 7.95 µM) | > 12.9 | 5.42 (≈ 12.7 µM) | 0 | 100 | 0 | > 12.9 | > 12.9
O=C(NCCNc1ccc(Nc2ccccn2)nn1)c1ccc(F)cc1 | 4.32 (≈ 12.3 µM) | > 10.6 | > 10.6 | 0 | 100 | 0 | > 10.6 | > 10.6
O=C(NCCNc1ccc(Nc2ccccn2)nn1)c1cccc(C(F)(F)F)c1 | 5.09 (≈ 12.6 µM) | > 12.1 | 6.4 (≈ 15.9 µM) | 50 | 100 | 0 | 10.1 (≈ 25 µM) | > 12.1
O=C(NCCNc1ccc(Nc2ccccn2)nn1)Nc1ccc(F)cc1 | > 11 | > 11 | 3.66 (≈ 9.95 µM) | 0 | 100 | 0 | > 11 | > 11
Cc1cc(C)cc(NC(=O)NCCNc2ccc(Nc3ccccn3)nn2)c1 | > 11.3 | 0.367 (≈ 0.972 µM) | > 11.3 | 0 | 100 | 0 | > 11.3 | > 11.3
COc1ccc(S(=O)(=O)N2CCN(c3ccc(Nc4ccccn4)nn3)CC2)cc1 | > 12.8 | 0.414 (≈ 0.971 µM) | > 12.8 | 0 | 0 | 16.7 | > 12.8 | > 12.8
O=C(c1ccc(Cl)cc1Cl)N1CCN(c2ccc(Nc3cccnc3)nn2)CC1 | 7.24 (≈ 16.9 µM) | > 12.9 | > 12.9 | 0 | 100 | 0 | > 12.9 | 3.7 (≈ 8.63 µM)
O=C(c1ccc(C(F)(F)F)cc1)N1CCN(c2ccc(Nc3cccnc3)nn2)CC1 | > 12.9 | > 12.9 | > 12.9 | 25 | 100 | 0 | 7.94 (≈ 18.5 µM) | 3.43 (≈ 8.02 µM)
Cc1ccc(S(=O)(=O)N2CCN(c3ccc(Nc4cccnc4)nn3)CC2)c(C)c1 | 0.716 (≈ 1.69 µM) | > 12.7 | > 12.7 | 0 | 100 | 0 | 0.804 (≈ 1.89 µM) | 3.91 (≈ 9.21 µM)
O=S(=O)(c1ccc2ccccc2c1)N1CCN(c2ccc(Nc3cccnc3)nn2)CC1 | > 13.4 | 0.434 (≈ 0.972 µM) | > 13.4 | 0 | 0 | 0 | > 13.4 | > 13.4

Second part, led by results:

IC50 (Plasmodium falciparum K1) [µg/mL] | IC50 (Leishmania infantum) [µg/mL] | IC50 [2] [µg/mL] | Compound | % Inhibition (Brugia malayi) [%] | % Inhibition (Onchocerca ochengi) [%] | % Inhibition (Schistosoma mansoni) [%] | IC50 [1] [µg/mL] | IC50 (Trypanosoma cruzi) [µg/mL]
12.1 (≈ 30 µM) | 3.91 (≈ 9.71 µM) | 3.91 (≈ 9.71 µM) | Cc1ccnc(Nc2ccc(NCCNS(=O)(=O)c3ccc(F)cc3)nn2)c1 | 50 | 100 | 0 | > 12.1 | 4.13 (≈ 10.3 µM)
> 12.2 | > 12.2 | 5.79 (≈ 14.2 µM) | Cc1ccnc(Nc2ccc(N3CCN(C(=O)Nc4cccc(F)c4)CC3)nn2)c1 | 75 | 100 | 0 | > 12.2 | > 12.2
4.75 (≈ 13.1 µM) | > 10.9 | > 10.9 | Cc1cccc(Nc2ccc(NCCNC(=O)Nc3ccccc3)nn2)n1 | 0 | 100 | 0 | 10.4 (≈ 28.7 µM) | > 10.9
8.36 (≈ 21.9 µM) | > 11.4 | > 11.4 | Cc1cccc(Nc2ccc(NCCNC(=O)Nc3ccc(F)cc3)nn2)n1 | 0 | 100 | 0 | > 11.4 | > 11.4
> 12.4 | 8.43 (≈ 20.4 µM) | 4.01 (≈ 9.71 µM) | Cc1ccc(S(=O)(=O)NCCNc2ccc(Nc3cccc(C)n3)nn2)c(C)c1 | 0 | 100 | 0 | > 12.4 | 3.96 (≈ 9.61 µM)
2.41 (≈ 5.65 µM) | 5.4 (≈ 12.7 µM) | 4.14 (≈ 9.71 µM) | Cc1cc(C)c(S(=O)(=O)NCCNc2ccc(Nc3cccc(C)n3)nn2)c(C)c1 | 0 | 100 | 33.3 | 6.74 (≈ 15.8 µM) | 4.46 (≈ 10.5 µM)
7.28 (≈ 18.1 µM) | > 12.1 | 11 (≈ 27.5 µM) | O=C(NCCNc1ccc(Nc2ccccn2)nn1)c1ccc(C(F)(F)F)cc1 | 50 | 100 | 0 | 7.71 (≈ 19.2 µM) | > 12.1
> 10.8 | 0.35 (≈ 0.971 µM) | > 10.8 | O=C(c1ccccc1)N1CCN(c2ccc(Nc3ccccn3)nn2)CC1 | 0 | 0 | 0 | > 10.8 | > 10.8
> 11.3 | > 11.3 | > 11.3 | O=C(Nc1ccccc1)N1CCN(c2ccc(Nc3ccccn3)nn2)CC1 | 0 | 100 | 0 | 11.3 (≈ 30 µM) | > 11.3
2.8 (≈ 6.6 µM) | 0.412 (≈ 0.97 µM) | > 12.7 | CCc1ccc(S(=O)(=O)N2CCN(c3ccc(Nc4ccccn4)nn3)CC2)cc1 | 0 | 0 | 0 | > 12.7 | > 12.7
> 12.1 | > 12.1 | > 12.1 | Cc1ccc(NC(=O)N2CCN(c3ccc(Nc4cccnc4)nn3)CC2)cc1C | 0 | 100 | 0 | > 12.1 | > 12.1
5.44 (≈ 13.1 µM) | 0.403 (≈ 0.972 µM) | > 12.4 | O=S(=O)(c1cccc(F)c1)N1CCN(c2ccc(Nc3cccnc3)nn2)CC1 | 0 | 0 | 0 | 0.937 (≈ 2.26 µM) | > 12.4
